From PubChem BioAssay
An excerpt weighted towards active compounds, which were near 9.8% of everything screened.
PMI activator: activators of human phosphomannose isomerase; P34949; purified human PMI, coupled resazurin fluorescence, 20 min; stronger effect = higher value; 1 = vehicle control, 0 substrate-free wells; activation factor at 20 µM; 190,000 tested, 0.005% active; AID 1214;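 active = activation factor of 2 or more at 20 µM, relative to plate controls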
L major viab: inhibitors of Leishmania major promastigote growth; Leishmania major promastigotes, resazurin fluorescence viability; inhibition, % at 10 µM; 200,000 tested, 9% active; in the data active = inhibition above about 50%;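 also: promastigotes grown with compound for 44 hours at 28 °C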
Calpain2 inh: inhibitors of pig calpain II. AID 1236. 220,000 tested, 0.37% active. inhibition, % at 16 µM. purified calpain II, fluorogenic peptide substrate, 30 min;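 active = inhibition above about 50%, limit read from the data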
PMI act satM6P: increases human PMI activity with near-saturating mannose 6-phosphate; P34949; coupled PMI enzyme assay, resazurin fluorescence, 20 min; stronger effect = higher value; 1 = untreated enzyme, 0 = substrate-free blank; activation factor at 20 µM; 190,000 tested, 0.34% active; AID 1216;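 active = activation factor of 2 or more at 20 µM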
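Test system: human PMI in coupled enzyme assay; Input: PMI at 15 ng/mL final; Medium: HEPES buffer, pH 7.4; Schedule: 20 min incubation at room temperature; Technique: resorufin fluorescence at Ex 544/Em 590 nm; Compound: 20 µM single dose; Probe or stimulus: Near-saturating mannose-6-phosphate, 1.0 mM.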
Rad51 HR inh: Rad51 (human) homologous recombination inhibition. 200,000 tested, 0.085% active. hRad51 DNA strand exchange, fluorescence dequenching. Q06609. inhibition, % at 10 µM;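 active = inhibition above 40% at the single screening dose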;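 also: 0% = DMSO control wells and 100% = blanks with heterologous ssDNA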
Target sequence (Q06609 whole entry, looked up): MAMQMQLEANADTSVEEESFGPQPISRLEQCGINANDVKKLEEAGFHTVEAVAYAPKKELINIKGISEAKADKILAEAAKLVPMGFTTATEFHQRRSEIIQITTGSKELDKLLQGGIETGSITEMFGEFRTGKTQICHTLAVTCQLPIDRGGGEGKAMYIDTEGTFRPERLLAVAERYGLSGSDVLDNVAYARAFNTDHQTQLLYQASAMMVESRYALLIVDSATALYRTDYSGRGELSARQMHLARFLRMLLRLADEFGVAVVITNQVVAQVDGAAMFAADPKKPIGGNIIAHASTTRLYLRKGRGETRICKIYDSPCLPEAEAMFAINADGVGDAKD
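Read-out basis: percent inhibition relative to plate controls and blanks / Assay system: human Rad51 nucleoprotein filaments preassembled on unlabelled ssDNA / Timing: filaments 15 min 37 °C, then compound 30 min / Control set: per-plate controls and blanks / Technique: fluorescence dequenching at 485/520 nm / Compound: 10 µM final, single point / Also added: Fluorescein- and BHQ1-tagged 47-mer duplex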
WT yeast gro inh: growth inhibition of WT yeast, mitochondrial fusion screen | inhibition, % at 10 µM | 190,000 tested, 2.1% active | mitochondrial fusion phenotypic screen, WT strain; in the data active = inhibition above about 58%; tested in S. cerevisiae
* hit, by the source's call; i = inactive; x = no result given.

SMILES	PMI activator	L major viab	Calpain2 inh	PMI act satM6P	Rad51 HR inh	WT yeast gro inh
CCCCOc1ccc(-c2cc(C(F)(F)F)c(C#N)c(SCC(=O)O)n2)cc1	1.1	-6	-210	1	-98	-17
Cc1cc(N2CCN(C)CC2)nc2ccc(NC(=S)N3CCN(c4cccc(Cl)c4)CC3)cc12	1	50	-79	0.9	1	12
CCCCn1c(=O)[nH]c(=O)c2c1nc(-c1ccc(C)c([N+](=O)[O-])c1)n2CC	1.1	99*	6	1	-1	18
CN(C)CCCOc1cccc(Cl)c1	0.9	-1	18	1.1	10	-25
N/C(=N/OC(=O)c1ccc(Cl)cc1)c1ncc([N+](=O)[O-])s1	x	x	1	x	7	x
Cc1ccsc1C(=O)NCCC(c1ccccc1)c1ccccc1	0.8	40	47	1	6	67*
CCOC(=O)c1c(C)n(-c2ccc(C)cc2)c2c(CC(C)=O)c(Br)c(OC)c(O)c12	1	-1	26	1	14	6
C=CCNC(=O)/C(C#N)=C/c1ccc(OS(=O)(=O)c2ccc(C)cc2)c(OC)c1	0.9	92*	-21	0.9	x	42
CC(C)COc1ccc(CSCCNC(=S)Nc2ccccc2)cc1	0.9	72*	65*	0.9	-1	76*
Cc1cc(C(C#N)c2ccccc2F)n2ncnc2n1 (stereo not drawn)	1.1	-8	-5	1	4	4
CCOc1cccc(CNCCSc2nnnn2C)c1	1.1	-3	34	1.1	-2	8
CCN(CC)S(=O)(=O)c1ccc(C)c(NC(=O)CSc2ncc(C(F)(F)F)cc2Cl)c1	1.1	-11	-1	1.1	4	-5
Cc1cc(Cl)ccc1OCC(=O)NCCCN1CCOCC1	1	92*	9	1	-6	6
Cc1oc2cc(O)ccc2c(=O)c1-c1cnn(-c2ccccc2)c1	1.1	14	i	1	20	-9
CCCCN(CC)CCNC(=O)CNC(=O)Cn1ccc2ccccc2c1=O	1.1	-8	52*	1.1	14	-1
CN1CCN(C2=Cc3ccccc3Sc3cc(F)c(F)cc32)CC1	1.1	101*	11	1.1	0	95
CC(C)CCN1CCN(Cc2nc(-c3ccccc3)cs2)CC1CCO (stereo not drawn)	1	85*	-12	0.8	-87	6
CC1CCCN(CC(O)COc2ccc(Cl)cc2)C1 (stereo not drawn)	1	91*	-9	0.9	6	-21
CCCCn1c(/C=C/c2ccco2)nc2ccccc21	1.2	63*	-120	1.3	-44	35
CCOC(=O)N1CCN(CC(O)c2ccc3cc[nH]c3c2)CC1 (stereo not drawn)	0.9	70*	-3	0.9	0	-1
Cc1nn(CC(=O)NCc2ccc(-n3cccn3)cc2)c(C)c1[N+](=O)[O-]	1	-2	-1	0.9	x	-2
CCCN(CCO)Cc1ccc2ccccc2c1	0.9	3	2	1	x	-2
Cc1noc(C)c1S(=O)(=O)N(CC(=O)Nc1ccc2c(c1)OCO2)c1ccc(C(C)C)cc1	0.9	10	-13	1	-10	-3
CCOc1ccc2nc(N3C(=O)CNC3=S)sc2c1	x	x	16	x	-1	x
COc1ccccc1/C=C/C(=O)Oc1cccc2cccnc12	0.9	99*	-30	0.7	-114	8
SMILES	PMI activator	L major viab	Calpain2 inh	PMI act satM6P	Rad51 HR inh	WT yeast gro inh
Cn1c(=O)n(C)c2cc(S(=O)(=O)N3CCN(c4ccccc4)CC3)ccc21	x	x	-17	x	10	x
CC(=O)Nc1cccc(CNCc2cccc(NC(C)=O)c2)c1	1	1	-17	1	-1	-7
C/C=C/C(=O)OCC(=O)Nc1ccc(SC(F)F)cc1	1	-2	-24	1	2	-14
CCOC(=O)c1ccc(CC(=O)c2ccc(O)c(O)c2O)o1	0.3	-10	58*	0.3	x	-8
CCCCNCCOCCOc1ccc(C)cc1Br	1.1	98*	-12	1.2	-3	9
COc1ccc(/C=N/NC(=O)c2nn(-c3ccc(Cl)cc3)c(=O)c3c(N)scc23)cc1	0.5	69*	-85	0.6	-2	44
COc1ccc(N(C(=O)C2COc3ccccc3O2)C(C(=O)NC2CCCCC2)c2ccccc2)cc1OC (stereo not drawn)	0.9	99*	-25	0.9	x	-2
Cc1cc2nc(-c3ccc(SCc4ccc(C#N)cc4)nc3)[nH]c2cc1C	0.9	62*	-19	1	4	-20
CCN(CC)C(=O)CSc1ncccc1-c1nc2ccccc2[nH]1	1.1	3	-30	1.1	3	-6
Cc1cc(C)c(NC(=O)c2ccccc2C(=O)c2ccccc2)c(C)c1	1	19	-2	1	6	-16
COc1ccc(-c2c3c([nH]c(=S)c2C#N)CCC3)cc1	1.6	-3	-109	2.1*	-3	14
CCc1ccc2c(c1)C(c1ccc([N+](=O)[O-])cc1)=NNC(c1ccc(F)cc1)=N2	0.9	5	-27	0.9	-3	7
COC(=O)c1ccccc1NC(=O)CNc1cc(Cl)ccc1N1CCOCC1	1.1	80*	9	0.9	4	64*
O=C(COC(=O)c1cccnc1Cl)Nc1ccc2c(c1)OCCO2	1.1	4	-1	1	-32	-17
COc1cccc(NC(=O)C(=O)NCc2ccncc2)c1	1	-3	-24	0.9	15	4
COc1ccccc1OCC(=O)Nc1cc(S(=O)(=O)N2CCCCC2)ccc1N1CCCCC1	1	98*	33	1.2	8	-30
CCCCN(C)CCC(=O)Nc1ccc2c(c1)CCC2	1	32	-35	1	-2	-4
O=C(N/N=C/c1c(Cl)cccc1Cl)c1n[nH]c2c1CCCC2	1	36	23	1.1	-3	75*
O=C(/C(=C/O)N=Nc1ccccc1)c1ccc(Cl)cc1	0.9	37	-52	0.9	5	68*
O=C(O)/C=C/C(=O)N(Cc1ccc2c(c1)OCO2)C1CC(=O)N(CCc2ccccc2)C1=O (stereo not drawn)	1	-13	0	1	7	-5
O=C(CCc1nnc(-c2ccc3c(c2)OCO3)o1)NC(c1cccnc1)C(F)(F)F (stereo not drawn)	0.9	32	5	0.9	3	-3
O=C(O)/C=C/c1ccc(S(=O)(=O)Nc2ccc(C(=O)NCC(=O)O)cc2)cc1	1	11	-12	0.9	-1	-7
CN(C)c1nc(N)nc(CSc2nc3cc(Cl)ccc3o2)n1	0.9	-4	5	1	-5	12
CCc1ccc(C(=O)NNc2ccc(Cl)cc2)cc1	x	x	24	x	-7	x
COCCNc1ccc(N2C(=O)CCCC2=O)cc1[N+](=O)[O-]	1	-6	31	0.9	-3	-1
CCC(C)c1ccccc1OCCn1ccnc1 (stereo not drawn)	1.1	69*	8	1	2	36
